ROMK primary = ROMK potassium channel modulators, primary screen, cell-based, thallium flux, MLSMR library | ATP-sensitive inward rectifier potassium channel 1 (Homo sapiens), P48048 | B-score at 10 µM | Tet-inducible ROMK, thallium flux fluorescence; actives lie on both sides | actives 2% (n = 130,000);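 active means signal ratio slope over the read window, or its plate-corrected B-score, at least 3 SD from the plate mean, either direction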;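 further: B-score of the F/F0 ratio slope over 7 to 12 s after thallium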
Target sequence (P48048 whole entry, looked up): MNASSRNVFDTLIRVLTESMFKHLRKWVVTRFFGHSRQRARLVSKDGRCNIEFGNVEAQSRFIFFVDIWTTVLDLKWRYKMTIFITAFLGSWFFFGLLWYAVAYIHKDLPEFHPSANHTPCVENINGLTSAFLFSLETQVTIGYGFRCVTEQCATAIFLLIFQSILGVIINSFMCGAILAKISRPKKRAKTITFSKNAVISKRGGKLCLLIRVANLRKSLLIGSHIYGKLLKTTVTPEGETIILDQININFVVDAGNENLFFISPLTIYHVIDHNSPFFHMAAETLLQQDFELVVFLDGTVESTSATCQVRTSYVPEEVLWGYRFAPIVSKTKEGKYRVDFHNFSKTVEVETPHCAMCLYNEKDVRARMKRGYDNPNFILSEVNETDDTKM
MT stabilize HCS = microtubule stabilizers in HeLa cells, primary screen, imaging, high-content imaging; actives 0.83% (n = 200,000); HeLa tubulin immunostaining HCS, 24 h; share of cells brighter than vehicle mean+2SD; % tubulin-high responders, % at 10 µM;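 active means plate Z-score above 3 for both tubulin-high and condensed-nucleus cell shares, with cell loss under 80%, at 10 µM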;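 further: anti alpha tubulin signal scored within the nucleus-defined area of each cell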
DTT redox prof = compounds producing H2O2 with reducing agent – biochemical, NIH compound library profiling, artefact control for MLSCN library redox annotation, primary screen; DTT-dependent redox cycling H2O2, phenol red/HRP absorbance; 100% = 100 µM peroxide control, 0% = buffer; activation, % at 10 µM; actives 0.03% (n = 200,000);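 active means activation of at least 50% relative to the plate's high and low controls in the primary single-dose screen; inactive means activation below 50%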;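 further: compound incubated with DTT at 0.8 mM final as the reducing agent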
bCat nuc transl = modulators of beta-catenin nuclear translocation, primary screen, imaging, HeLa cells, immunofluorescence, high-content; actives 0.3% (n = 190,000); nuclear translocation activity, % at 5 µM;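 active means nuclear translocation activity above 50% at 5 µM, with a well cell count of 50 or more; inconclusive means wells under 50 cells across six images, flagged as toxic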;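 further: per-cell ratio of nuclear to cytoplasmic median beta-catenin stain intensity; plate controls were DMSO negative control for no effect and GSK-3 inhibitor IX positive control for full effect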
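assay system = human HeLa cells, endogenous beta-catenin | times = compound treatment 24 h, 37°C, 5% CO2 | detection = Anti-beta-catenin immunofluorescence on PFA-fixed, Triton-permeabilized cells, DAPI nuclei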
KCC2 mod = KCC2 cotransporter modulators, thallium flux, primary screen, cell-based, HEK293 KCC2, FluoZin-2 fluorescence, MLSMR; AID 1456, 2008; actives 2.2% (n = 190,000); Solute carrier family 12 member 5 (Homo sapiens), Q9H2X9; KCC2 cells, thallium flux FluoZin-2 fluorescence; B-score of Tl+ flux slope (higher = more flux/activation; lower = inhibition) at 10 µM;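 active means thallium flux slope and its plate-corrected score both differing from the plate sample mean at a set confidence after two filtering rounds, in either direction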;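 further: slope of fluorescence scaled to starting intensity during 10 to 20 s after thallium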
ROMK retest = ROMK channel modulator hit retest, confirmation, cell-based, thallium flux, duplicate, resupplied hits; fluorescence ratio; stronger effect = lower value; actives 54% (n = 3,000); shares compounds with ROMK primary; normalized thallium flux (F/F0 slope) at 10 µM;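 active means Flux at 10 µM at least 3 SD below or above vehicle control mean in one or both replicates; inconclusive means no clear call, values can overlap the other calls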
Starred values were filed as active, the others as inactive. Only some compounds are listed: those with a hit (about 3.7% of all), similar ones and a draw of the others.

`COc1ccc(/C=N/NC(=O)c2cccnc2)cc1CSc1nc2ccccc2s1` gave MT stabilize HCS 12.9, DTT redox prof 0.6, bCat nuc transl 153.0*, KCC2 mod -0.919 and ROMK retest 0.0826.
`COC(=O)c1ccc(NC(=S)NC2CCCCC2)cc1` gave ROMK primary -0.945, MT stabilize HCS 2.1, DTT redox prof -7.9 and bCat nuc transl 0.2.
For CCOC(=O)C1=NN(c2ccc(Cl)cc2)C(=O)C1 the results were bCat nuc transl -0.1 and KCC2 mod 0.0224.
Cn1c2c(c(=O)n(C)c1=O)C(c1ccc(Cl)cc1)C(C#N)=C(N)O2 (stereo not drawn) was read as ROMK primary 0.0304, MT stabilize HCS 4.4, DTT redox prof -0.3, bCat nuc transl 0.1 and KCC2 mod -0.123.
O=C(COC(=O)C1CC2C=CC1C2)Nc1cccc(S(=O)(=O)N2CCOCC2)c1 (stereo not drawn) was read as bCat nuc transl -0.3, KCC2 mod 0.73 and ROMK retest 0.0869.
For CCc1cc2c(NCc3ccco3)ncnc2s1 the results were ROMK primary -3.92*, MT stabilize HCS 7.4, DTT redox prof -0.6, bCat nuc transl 5.4 and ROMK retest 0.0757.
Screening COc1cc(C2CC(=O)c3cnc(N)nc3C2)cc(OC)c1OC (stereo not drawn) returned ROMK primary 3.94*, MT stabilize HCS 2.3, DTT redox prof 0.2, bCat nuc transl -4.7, KCC2 mod 0.154 and ROMK retest 0.0722.
`CCn1cc(C(=O)OCC(=O)c2cc(C)n(-c3ccc(OC(F)F)cc3)c2C)c(=O)c2ccc(C)nc21` gave ROMK primary -3.21*, MT stabilize HCS 2.9, DTT redox prof -0.3, bCat nuc transl -2.4, KCC2 mod -2.55 and ROMK retest 0.0627*.
Screening COc1cc(/C=N/NS(=O)(=O)c2ccc3ccccc3c2)ccc1OCc1ccc(C(=O)O)cc1 returned bCat nuc transl 1.2 and KCC2 mod -1.49.
`c1cncc(CSc2nnc3ccc(-c4cccs4)nn23)c1` gave ROMK primary 0.387, MT stabilize HCS 2.5, DTT redox prof 0.8, bCat nuc transl -0.3 and KCC2 mod 0.0243.
CCc1ccc(/C=N/NC(=O)c2cc(-c3ccccc3OC)nc3ccccc23)s1 was read as ROMK primary 0.528, MT stabilize HCS 1.3, DTT redox prof 0.1, bCat nuc transl 1.7 and KCC2 mod 0.998.
Cc1cc(C(=O)COC(=O)c2nccnc2N)c(C)n1C was read as ROMK primary -0.129, MT stabilize HCS 3.7, DTT redox prof -0.8, bCat nuc transl -1.3 and KCC2 mod 1.11.
COc1ccc(CN(C)C2CCCCC2)c(C)c1C was read as ROMK primary -4.04*, MT stabilize HCS 1.0, DTT redox prof 0.1, KCC2 mod 2.39 and ROMK retest 0.0677*.
`Cc1cc(C)n(-c2nc(Nc3ccccc3C(F)(F)F)nc(-n3nc(C)cc3C)n2)n1` gave MT stabilize HCS 1.9, DTT redox prof 0.7, bCat nuc transl 2.3, KCC2 mod -0.359 and ROMK retest inconclusive.
For O=C(Nc1cc(-c2ccccc2)[nH]n1)c1ccc(Cl)cc1 the results were ROMK primary -0.477, bCat nuc transl 0.8 and KCC2 mod -0.446.
CCOc1cc2c3c(c1)C(C)=CC(C)(C)N3C(=O)C2=O was read as ROMK primary 3.21*, MT stabilize HCS 1.7, DTT redox prof -0.6, bCat nuc transl -0.3, KCC2 mod -0.103 and ROMK retest 0.0769.
For Cc1ccc2c(c1)C(=O)C(=O)N2CCCOc1ccccc1 the results were ROMK primary 3.58*, MT stabilize HCS 2.3, DTT redox prof -1.4, bCat nuc transl 0.9, KCC2 mod -0.633 and ROMK retest 0.0744.

High-throughput results from PubChem BioAssay.
